Experiment [1] relates to Pseudomonas aeruginosa. The experiment in a line: Inhibition of swarming motility of Pseudomonas aeruginosa PT1308 expressing Clostridium perfringens 23S rRNA methylase ErmBP at 2 ug/ml after 18 hrs. It counts as functional, organism-based. The essentials:
(§1)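 Swarm plates were 0.5% agar M9 with 0.2% glucose, 1 mM MgSO4 and 0.05% glutamate as nitrogen source, containing azithromycin. Three μl of overnight LB culture was spotted, and plates were read after 18 h at 37°C.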

In experiment [2] the test system is Pseudomonas aeruginosa. The experiment in a line: Inhibition of rhamnolipid production in Pseudomonas aeruginosa 12B overexpressing mexXY incubated for 24 hrs at 37 degC further 24 hrs at 25 degC. It counts as functional, organism-based. The essentials: (§2)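 SW plates (M9 with 0.1% glutamate replacing NH4Cl, 0.2% glucose, 1 mM MgSO4) carried an azithromycin gradient of 0–50 μg/ml. Three-μl droplets of about 10^6 CFU were spotted at equal spacing. Plates were incubated 24 h at 37°C, then 24 h at 25°C.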

Experiment [3] deals with Pseudomonas aeruginosa. The experiment in a line: Inhibition of rhamnolipid production in azithromycin-hypersusceptible Pseudomonas aeruginosa 11B harboring mexX deletion mutant incubated for 24 hrs at 37 degC further 24 hrs at 25 degC. It counts as functional, organism-based. An outline of the steps:
as §2

Experiment [4] deals with Pseudomonas aeruginosa. The experiment in a line: Inhibition of rhamnolipid production in Pseudomonas aeruginosa PT1323 harboring pAKRHL expressing rhlAB gene up to 50 ug/ml incubated for 24 hrs at 37 deg C further 24 hrs at 25 deg C. The class given is functional, organism-based. The essentials:
as §2

In experiment [5] the test system is Pseudomonas aeruginosa. The experiment in a line: Bactericidal activity against stationary-phase Pseudomonas aeruginosa PT1300 culture harboring vector pEX1.8 at 1 to 16 ug/ml after 22 hrs by plating serial dilution method in presence of 1 mM Mg2+. It counts as functional, organism-based. The essentials:
(§3)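 Stationary-phase LB cultures of PT1300 or PT1308 received azithromycin plus 1 mM MgSO4, then 22 h at 37°C. Viable counts came from serial dilutions plated on LB agar. Values are means ± standard deviations of three independent experiments.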

For experiment [6], the system named is Pseudomonas aeruginosa. The experiment in a line: Bactericidal activity against stationary-phase Pseudomonas aeruginosa PT1308 culture expressing Clostridium perfringens 23S rRNA methylase ErmBP assessed as effect on cell viability at 1 to 16 ug/ml after 22 hrs by plating serial dilution method. The class given is functional, organism-based. The essentials:
(§4)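 Overnight LB cultures (with carbenicillin 100 μg/ml or gentamicin 15 μg/ml for plasmid strains) were diluted to OD600 0.05 in antibiotic-free LB and grown at 37°C to stationary phase. Azithromycin was added to 2-ml aliquots at similar cell densities, and incubation continued 20–22 h at 37°C. Viable counts came from serial dilutions plated on LB agar.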

Experiment [7] deals with Pseudomonas aeruginosa. The experiment in a line: Antimicrobial activity against exponential-phase Pseudomonas aeruginosa PT1323 cultures harboring mutation in bacterial rhlA protein and expressing rhamnosyltransferase rhlAB gene at 1 mg/ml after 18 hrs by susceptibility assay. It counts as functional, organism-based. The essentials:
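LB agar plates with an azithromycin gradient (maximal 1 mg/ml) were streaked with each strain. Plates were read after 18 h at 37°C.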

The subject of experiment [8] is Pseudomonas aeruginosa. The experiment in a line: Inhibition of rhamnolipid production in Pseudomonas aeruginosa PT1300 harboring vector pEX1.8 up to 50 ug/ml incubated for 24 hrs at 37 degC further 24 hrs at 25 degC. The class given is functional, organism-based. An outline of the steps:
as §2

The test system of experiment [9] is Pseudomonas aeruginosa. The experiment in a line: Bactericidal activity against Pseudomonas aeruginosa PT1323 harboring rhlAB-encoding pAKRHL at 2 to 18 ug/ml after 22 hrs by plating serial dilution method. The class given is functional. An outline of the steps:
as §4

Experiment [10] concerns Pseudomonas aeruginosa. The experiment in a line: Bactericidal activity against Pseudomonas aeruginosa PT1332 rhlA mutant harboring vector pAK1900 at 2 to 18 ug/ml after 22 hrs by plating serial dilution method. The class given is functional. The essentials:
as §4

Experiment [11] relates to Pseudomonas aeruginosa. The experiment in a line: Inhibition of swarming motility of Pseudomonas aeruginosa PT1300 harboring vector pEX1.8 at 2 ug/ml after 18 hrs. The class given is functional, organism-based. An outline of the steps: as §1
Experiment [12] concerns Pseudomonas aeruginosa. The experiment in a line: Inhibition of elastase production in Pseudomonas aeruginosa PT1300 harboring vector pEX1.8 after 18 hrs by elastin Congo red assay. It counts as functional, organism-based. The essentials:
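Cultures grew 7 h in Pseudomonas broth. Supernatant was mixed with excess elastin Congo red (4 mg/ml) in 0.1 M Tris pH 7.4, 1 mM CaCl2 and held 18 h at 37°C. After centrifugation, A495 was read and expressed as OD495/OD600 of the culture. Values are means ± standard deviations of five independent experiments.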

The nature of experiment [13]: Ratio of bactericidal activity against Pseudomonas aeruginosa PT712 harboring mutation in bacterial rhlA protein to bactericidal activity against wild type Pseudomonas aeruginosa PAO1 PT5. It counts as functional. The essentials:
as §4

For experiment [14], the system named is Pseudomonas aeruginosa. The experiment in a line: Bactericidal activity against stationary-phase Pseudomonas aeruginosa PT1308 culture expressing Clostridium perfringens 23S rRNA methylase ErmBP at 1 to 16 ug/ml after 22 hrs by plating serial dilution method in presence of 1 mM Mg2+. It counts as functional, organism-based. An outline of the steps: as §3

In experiment [15] the test system is Pseudomonas aeruginosa. The experiment in a line: Bactericidal activity against stationary-phase Pseudomonas aeruginosa PT1300 culture harboring vector pEX1.8 after 20 to 22 hrs by plating serial dilution method. It counts as functional, organism-based. An outline of the steps:
as §4

The source made the active and inactive calls. The rule behind the calls is not given here.

Consider `CC[C@H]1OC(=O)[C@H](C)[C@@H](O[C@H]2C[C@@](C)(OC)[C@@H](O)[C@H](C)O2)[C@H](C)[C@@H](O[C@@H]2O[C@H](C)C[C@H](N(C)C)[C@H]2O)[C@](C)(O)C[C@@H](C)CN(C)[C@H](C)[C@@H](O)[C@]1(C)O` [AZITHROMYCIN], for which the inhibition result with Pseudomonas aeruginosa [1], in the experiment on Pseudomonas aeruginosa [2] and in the experiment on Pseudomonas aeruginosa [4] was “inactive” in each case. Also, the inhibition result in the experiment on Pseudomonas aeruginosa [3], with Pseudomonas aeruginosa [8] and in the experiment with Pseudomonas aeruginosa [11] was “Active” each time. Moreover, the outcome in the experiment on Pseudomonas aeruginosa [5], in the experiment on Pseudomonas aeruginosa [6], in the experiment on Pseudomonas aeruginosa [7] and in the experiment with Pseudomonas aeruginosa [14] was inactive. In addition, the results for the Activity in the experiment on Pseudomonas aeruginosa [9], in the experiment on Pseudomonas aeruginosa [10] and in the experiment with Pseudomonas aeruginosa [15] were 4, 1 and “Dose-dependent effect”, respectively. The inhibition result with Pseudomonas aeruginosa [12] was “Dose-dependent effect”. For the same molecule, in experiment [13], the Ratio was 1000.

The values are drawn from ChEMBL document CHEMBL1152455, “Ribosome protection prevents azithromycin-mediated quorum-sensing modulation and stationary-phase killing of Pseudomonas aeruginosa” (2007).
